Experimental data reported in ChEMBL document CHEMBL2412953, “Synthesis and biological evaluation of new N-alkylcarbazole derivatives as STAT3 inhibitors: preliminary study” (Eur J Med Chem, 2013).
Blank lines part the entries; values can stand above or below the compound they belong to. Active and inactive are the calls of the source. No cut-off for these calls is given here.

Experiments:
[1] = tested on: THP-1; assay: Effect on total STAT3 level in IL-6-stimulated human THP1 cells at 50 uM incubated for 30 mins prior to IL-6 stimulation measured after 15 mins by Western blot analysis; assay type: functional, cell-based
[2] = target: Signal transducer and activator of transcription 3 (Homo sapiens) (UniProt P40763); assay: Inhibition of IL-6-induced cytosolic STAT3 phosphorylation at Tyr705 in human THP1 cells at 50 uM incubated for 30 mins prior to IL-6 induction measured after 15 mins by Western blot analysis; assay type: cell-based; details: THP-1
Method in brief: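 THP-1 cells (1.5 × 10⁶/mL) pretreated 30 min, then IL-6 20 ng/mL for 15 min. Cells were lysed at 4 °C in HEPES pH 7.4 NP-40 buffer with protease and phosphatase inhibitors. Lysate protein was run on 7.5% SDS-PAGE, blotted to PVDF and probed overnight at 4 °C with rabbit anti-phospho-Tyr705 STAT3.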

[3] = tested on: THP-1; assay: Inhibition of TNFalpha and LPS-induced NFkappaB activation in human THP1 cells at 50 uM incubated for 30 mins prior to TNFalpha and LPS-induction measured after 30 mins by EMSA; assay type: cell-based
Method in brief: (§1)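 THP-1 cells (1.5 × 10⁶/mL) pretreated 30 min with compound, then stimulated 30 min with IFNγ (STAT1) or TNFα plus LPS (NF-κB). Nuclear extracts were analysed for DNA-binding by EMSA.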

[4] = target: T1, Signal transducer and activator of transcription 1-alpha/beta (Homo sapiens) (UniProt P42224); assay: Inhibition of IFNgamma-induced STAT1 activation in human THP1 cells at 50 uM incubated for 30 mins prior to IFNgamma induction measured after 30 mins by EMSA; assay type: cell-based; details: THP-1; method in brief: as §1
T1 sequence (whole entry): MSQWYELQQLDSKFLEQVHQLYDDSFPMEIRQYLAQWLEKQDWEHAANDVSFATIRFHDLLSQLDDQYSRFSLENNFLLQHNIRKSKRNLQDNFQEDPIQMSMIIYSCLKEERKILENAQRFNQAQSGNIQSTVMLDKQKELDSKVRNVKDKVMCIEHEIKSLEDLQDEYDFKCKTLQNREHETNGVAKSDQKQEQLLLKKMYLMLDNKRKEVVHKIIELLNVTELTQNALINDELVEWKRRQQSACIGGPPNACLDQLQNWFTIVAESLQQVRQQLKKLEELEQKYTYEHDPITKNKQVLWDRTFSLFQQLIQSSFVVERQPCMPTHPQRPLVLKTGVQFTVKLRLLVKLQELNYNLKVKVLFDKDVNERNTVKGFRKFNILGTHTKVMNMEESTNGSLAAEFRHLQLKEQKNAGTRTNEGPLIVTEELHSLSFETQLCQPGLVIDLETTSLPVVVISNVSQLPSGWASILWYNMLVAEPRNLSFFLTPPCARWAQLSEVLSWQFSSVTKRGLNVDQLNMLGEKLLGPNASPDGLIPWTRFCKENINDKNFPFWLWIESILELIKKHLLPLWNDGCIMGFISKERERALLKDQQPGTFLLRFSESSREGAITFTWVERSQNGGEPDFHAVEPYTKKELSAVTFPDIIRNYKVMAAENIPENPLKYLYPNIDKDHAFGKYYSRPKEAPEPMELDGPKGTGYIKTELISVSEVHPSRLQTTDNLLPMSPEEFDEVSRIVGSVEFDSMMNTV

[5] = target: Signal transducer and activator of transcription 3 (Homo sapiens) (UniProt P40763); assay: Inhibition of IL-6-stimulated STAT3 activation in human THP1 cells at 50 uM incubated for 30 mins prior to IL-6 stimulation measured after 15 mins by EMSA relative to control; assay type: cell-based; details: THP-1
Method in brief: (§2)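 THP-1 cells (1.5 × 10⁶/mL; RPMI 1640, 10% FBS, 37 °C, 5% CO₂) pretreated 30 min with compound, then IL-6 20 ng/mL for 15 min. Nuclear extracts, made with protease inhibitors, were assayed for STAT3 DNA-binding by EMSA in Hepes pH 7.9 buffer with poly(dI-dC). Gel bands quantified by densitometry; % inhibition versus IL-6 alone, mean ± SD.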

[6] = target: Signal transducer and activator of transcription 3 (Homo sapiens) (UniProt P40763); assay: Inhibition of IL-6-stimulated STAT3 activation in human THP1 cells at 100 uM incubated for 30 mins prior to IL-6 stimulation measured after 15 mins by EMSA relative to control; assay type: cell-based; details: THP-1; method in brief: as §2

Sequence of Signal transducer and activator of transcription 3 (Homo sapiens) (P40763 whole entry): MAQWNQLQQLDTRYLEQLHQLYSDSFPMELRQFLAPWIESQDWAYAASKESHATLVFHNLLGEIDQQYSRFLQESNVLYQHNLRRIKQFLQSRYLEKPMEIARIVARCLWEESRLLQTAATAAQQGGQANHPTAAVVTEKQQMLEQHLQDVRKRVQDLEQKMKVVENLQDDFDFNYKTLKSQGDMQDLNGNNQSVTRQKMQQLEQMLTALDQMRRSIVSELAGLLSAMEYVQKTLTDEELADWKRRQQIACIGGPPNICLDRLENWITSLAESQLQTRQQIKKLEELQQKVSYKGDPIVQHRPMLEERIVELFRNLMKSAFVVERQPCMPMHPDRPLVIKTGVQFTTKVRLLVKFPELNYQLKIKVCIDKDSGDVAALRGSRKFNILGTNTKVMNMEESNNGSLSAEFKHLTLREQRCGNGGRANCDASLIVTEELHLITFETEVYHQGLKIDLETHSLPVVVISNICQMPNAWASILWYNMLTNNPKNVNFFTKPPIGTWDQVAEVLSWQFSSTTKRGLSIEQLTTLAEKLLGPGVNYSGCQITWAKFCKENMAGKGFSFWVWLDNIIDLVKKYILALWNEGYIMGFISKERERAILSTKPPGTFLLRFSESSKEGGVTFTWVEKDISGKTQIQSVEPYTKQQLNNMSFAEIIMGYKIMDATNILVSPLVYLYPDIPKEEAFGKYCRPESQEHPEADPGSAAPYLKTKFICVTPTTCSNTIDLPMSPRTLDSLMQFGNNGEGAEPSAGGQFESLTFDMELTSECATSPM

Compound: COC(=O)c1cc(OCCCCCCn2c3ccccc3c3ccc(O)cc32)cc(C(=O)OC)c1
inhibition [6]: 1%

Compound: COC(=O)c1cc(OCCCCCn2c3ccccc3c3ccc(O)cc32)cc(C(=O)OC)c1
inhibition [6]: 1%

Compound: COC(=O)c1ccccc1OCCCCCCn1c2ccccc2c2c(O)cccc21
inhibition [6]: 3%

Compound: COC(=O)c1ccccc1OCCCCCCn1c2ccccc2c2ccc(O)cc21
inhibition [6]: 1%

Compound: COC(=O)c1cc(OCCCCCCCn2c3ccccc3c3ccc(O)cc32)cc(C(=O)OC)c1
inhibition [6]: 5%

Compound: COC(=O)c1cc(OCCCCCCCn2c3ccccc3c3c(O)cccc32)cc(C(=O)OC)c1
inhibition [6]: 6%

Compound: COC(=O)c1cc(OCCCCCn2c3ccccc3c3c(O)cccc32)cc(C(=O)OC)c1
inhibition [6]: 20%

Compound: COC(=O)c1cc(OCCCCCCn2c3ccccc3c3c(O)cccc32)cc(C(=O)OC)c1
inhibition [6]: 5%

Second part, led by results:

inhibition [2]: Active
inhibition [4]: inactive
inhibition [5]: 90%
Compound: COC(=O)c1cc(OCCCCCCCn2c3ccc(OC)cc3c3c(C)ccc(C)c32)cc(C(=O)OC)c1
Activity [1]: inactive
inhibition [3]: inactive

inhibition [6]: 1%
Compound: COC(=O)c1ccccc1OCCCCCCn1c2ccc(OC)cc2c2c(C)ccc(C)c21

inhibition [6]: 6%
Compound: COC(=O)c1ccccc1OCCCCCCCn1c2ccc(OC)cc2c2c(C)ccc(C)c21

inhibition [2]: Active
inhibition [4]: inactive
inhibition [5]: 50%
Compound: COC(=O)c1cc(OCCCCCn2c3ccc(OC)cc3c3c(C)ccc(C)c32)cc(C(=O)OC)c1
Activity [1]: inactive
inhibition [3]: inactive

inhibition [6]: 3%
Compound: COC(=O)c1ccccc1OCCCCCn1c2ccc(OC)cc2c2c(C)ccc(C)c21

inhibition [2]: Active
inhibition [4]: inactive
inhibition [5]: 95%
Compound: COC(=O)c1cc(OCCCCCCn2c3ccc(OC)cc3c3c(C)ccc(C)c32)cc(C(=O)OC)c1
Activity [1]: inactive
inhibition [3]: inactive
